This is a sample that favours compounds with a hit; in the whole collection about 3.3% have one here.
TCR-CD3 inh – blocks the human TCR-CD3 interaction; inhibition, % at 9.4 µM; 0.37% of 360,000 active; TAMRA-labeled TCR probe fluorescence, biochemical; AID 651800; in the data active means inhibition above about 19%;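 further: recombinant mutant TCR 2C K166C tagged with TAMRA read by polarization; 0% = receptor in buffer alone and 100% = receptor with positive control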
rCAG RNA binder – binds r(CAG) RNA repeats | r(CAG) RNA repeat, TO-PRO-1 dye displacement fluorescence | inhibition, % at 3 µM | 1.3% of 370,000 active | AID 651821;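 active means inhibition above the plate cutoff, the mean of all test compounds on that plate plus 3 SD, cut at about 35% in these data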;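 further: 0% = DMSO alone and 100% = 100 µM mitoxantrone as full dye displacement; higher means more dye released from RNA so lower well fluorescence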
mABHD4 FP – inhibits mouse alpha/beta hydrolase domain 4 | Q8VD66 | purified mABHD4, FP-Rh probe fluorescence polarization | inhibition, % at 8.92 µM | 0.54% of 370,000 active | AID 720543;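 active means inhibition exceeding the mean over every tested compound plus 3 SD, cut at about 30% in these data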;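 further: 0% = plate median of compound wells and 100% = S159A mutant with DMSO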
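Test system: mABHD4 protein | Buffer or medium: HEPES pH 7.0 buffer, 150 mM NaCl, 0.01% Pluronic F-127 | Probe or stimulus: FP-Rh fluorescent activity-based probe, added after compound pre-incubation | Timing: Pre-incubation 45 min, probe exposure 60 min, at 25 °C | Technique: Fluorescence polarization, excitation 525 nm, emission 598 nm, BODIPY TMR filters | Repeats: Single well per compound (singlicate)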
PRMT1 inh – PRMT1 (human) inhibition, primary screen; Q99873; recombinant PRMT1, activity-based probe fluorescence polarization; inhibition, % at 2.79 µM; 1.3% of 370,000 active;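 active means inhibition above about 21% made by adding two undisclosed values, limit read from the data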
Target sequence (Q99873 whole entry, looked up): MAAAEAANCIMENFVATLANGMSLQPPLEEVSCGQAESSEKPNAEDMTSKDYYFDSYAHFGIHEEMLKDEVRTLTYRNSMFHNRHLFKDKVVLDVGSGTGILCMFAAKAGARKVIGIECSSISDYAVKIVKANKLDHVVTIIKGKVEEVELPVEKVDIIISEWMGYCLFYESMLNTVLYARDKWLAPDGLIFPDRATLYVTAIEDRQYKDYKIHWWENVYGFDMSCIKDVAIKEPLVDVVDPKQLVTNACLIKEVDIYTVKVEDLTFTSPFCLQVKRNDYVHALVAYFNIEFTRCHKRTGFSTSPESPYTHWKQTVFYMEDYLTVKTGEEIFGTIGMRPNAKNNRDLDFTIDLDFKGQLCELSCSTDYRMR
SIAE primary – inhibitors of human sialic acid acetylesterase SIAE | SIAE FP-Rh probe binding, fluorescence polarization | inhibition, % at 9.66 µM | 0.69% of 370,000 active;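 active means inhibition above a cutoff: mean of compounds within the control limits plus 3 SD of those, cut at about 17% in these data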;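 further: 0% = plate median of compound wells and 100% = probe without SIAE protein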
rCAG bind conf – r(CAG) RNA repeat binding, confirmation; shares compounds with rCAG RNA binder; TO-PRO-1 dye displacement fluorescence; AID 652065; inhibition, % at 3 µM; 70% of 4,300 active;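 active means inhibition above a per-plate cutoff, the mean inhibition of sample wells plus 3 SD, cut at about 35% in these data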;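 further: loss of TO-PRO-1 fluorescence as compound displaces dye from 1x1 AA loop RNA; 0% = DMSO only wells and 100% = 100 µM mitoxantrone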
dCAG dye counter – DNA CAG dye complex inhibition counter-screen | shares compounds with rCAG RNA binder | d(CAG) DNA oligo TO-PRO-1 dye displacement, fluorescence | inhibition, % at 3 µM | 94% of 4,300 active | AID 652068;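 active means inhibition above its plate's cutoff, the mean test-well inhibition plus 3 SD, cut at about 4.8% in these data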;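 further: 0% = DNA dye mix with DMSO and 100% = 100 µM mitoxantrone; hits displace the dye from DNA and so lower well fluorescence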
dCAG dye DR – DNA CAG dye complex inhibition, dose response counter-screen | IC50, µM | 20% of 250 active | DNA CAG/GTC duplex TO-PRO-1 dye displacement fluorescence | shares compounds with rCAG RNA binder | AID 686960; in the data active means IC50 below about 10 µM
Active calls of the source: *; i = inactive; x = not tested or not shown.

SMILES	TCR-CD3 inh	rCAG RNA binder	mABHD4 FP	PRMT1 inh	SIAE primary	rCAG bind conf	dCAG dye counter	others
CCOC(=O)c1ccc(NC(=S)NNC(=O)c2cc(-c3cccnc3)nc3ccccc23)cc1	-6	78*	21	-5	7	80*	37*
O=C(N/N=C/c1ccc(-c2ccc(Cl)c(C(=O)O)c2)o1)c1cc2c(ccc3ccccc32)o1	13	52*	6	1	-57	86*	61*
O=C(C=C(O)c1ccc(Cl)cc1)C(=O)NNC(=O)C(O)(c1ccccc1)c1ccccc1	7	71*	-8	1	-12	36*	12*
COc1cc(C(=O)NCCNC(=O)c2ccco2)cc(OC)c1OC	-2	46*	-2	17	-8	43*	13*
COc1ccc(N2CCN(CCCNC(=O)CCOC(C)(C)C)CC2)cc1	x	0	7	2	6	x	x
C/C(=N\NC(=O)CNc1cccc2ccccc12)c1ccccc1	5	3	21	11	9	x	x
COc1cc(/C=N/NS(=O)(=O)c2ccc3ccccc3c2)ccc1OCc1ccc(C(=O)O)cc1	-1	48*	-4	5	-9	40*	11*
Cc1ccc(S(=O)(=O)N2[C@@H](c3ccc(C(C)(C)C)cc3)C(C(=O)O)=CC[C@H]2c2cccs2)cc1	1	81*	12	3	-7	73*	34*	dCAG dye DR=9.5*
CCCc1n[nH]c2c1C(=O)C(C(=O)OC)C(C)(C)C2 (stereo unspecified)	-4	-4	5	1	0	x	x
CC(C)CCN1C(=O)COc2ccccc2C1c1nnnn1-c1ccc2c(c1)OCCO2 (stereo unspecified)	x	3	0	4	-1	x	x
Cc1cc2ccccc2c(=O)n1CC(=O)Nc1ccc2c(c1)OCO2	-2	0	1	-1	9	x	x
CCOC(=O)c1nn(-c2ccccc2)c(=O)c2c(N)scc12	-20	4	6	17	1	x	x
CSc1nsc2nc(=O)c(/C=C3\C(C)=Nc4ccccc43)c(N)n12	-3	42*	-39	15	-25	25	4.7*
COC(=O)[C@]12C[C@H](CC(=O)N3CCOCC3)C(=O)N(Cc3cccc4ccccc34)C1=C[C@H](C(C)C)O[C@@H]2C1CC1	x	4	-1	1	2	x	x
COc1cc(NC(=O)c2ccccn2)ccc1NC(=O)c1ccccc1Cl	x	x	-2	-2	-4	x	x
O=C(COc1ccc(Cl)cc1Cl)Nc1ccc(C(=O)Nc2ccccc2C(=O)O)cc1	7	50*	-27	2	-28	86*	74*
N/C(=N\N=C\c1cccs1)SC1CC(=O)N(c2ccc(Br)cc2)C1=O (stereo unspecified)	4	38*	-10	-1	-16	70*	25*	dCAG dye DR=>30
O=C(CN1CCN(c2nc(-c3ccccc3)cs2)CC1)Nc1ccc(Cl)cc1	x	4	-10	-1	-6	x	x
O=S1(=O)c2ccc(Br)cc2OC[C@@H](c2ccccc2)N1Cc1cn(CCC2OCCO2)nn1	x	5	-4	0	-2	x	x
O=C1NCCOc2ccccc21	-3	2	2	3	3	x	x
CCC[C@H]1[C@@H](OC(=O)N2CCOCC2)CC[C@@]23CCCN2C(=O)CCC[C@@H]13	x	x	-4	7	-1	x	x
CCOc1cc(C(=O)NC(=S)Nc2ccc(Cl)c(C(=O)O)c2)cc(OCC)c1OCC	1	41*	-18	0	-9	28	5.6*
COc1cccc(C(=O)N2CCC(Oc3cccnc3)CC2)c1	x	1	4	0	3	x	x
O=C(O)c1ccccc1-c1ccccc1C(=O)Nc1ccc2c(c1)C(=O)c1ccccc1-2	7	60*	-17	1	-20	68*	26*
Cc1ccc(NC(=O)CN(C)C(=O)c2cccnc2Nc2cccc(C(F)(F)F)c2)cc1	4	44*	-27	-2	-26	16	5.8*
SMILES	TCR-CD3 inh	rCAG RNA binder	mABHD4 FP	PRMT1 inh	SIAE primary	rCAG bind conf	dCAG dye counter	others
Cc1ccc(OC(C)C(=O)Nc2ccc(S(=O)(=O)Nc3nccs3)cc2)cc1 (stereo unspecified)	7	38*	9	2	-8	23	6.5*
CCOC(=O)N1CCc2c(sc(NC(=O)c3ccc(S(=O)(=O)N4CCCC4)cc3)c2C#N)C1	-13	84*	-5	12	-26	57*	19*
CCOC(=O)C1=c2s/c(=C\c3ccncc3)c(=O)n2C(N)=C(C(=O)OC)C1c1ccncc1 (stereo unspecified)	1	1	-4	2	6	x	x
O=C(COC(=O)c1ccc(NS(=O)(=O)c2cccs2)cc1O)NCc1ccccc1	-1	38*	5	1	-2	25	6.4*
O=C(CCCCCN1C(=O)c2ccccc2C1=O)Nc1cccc(O)c1	6	-3	0	-1	3	x	x
O=C(NCc1cccs1)C1CCCN(S(=O)(=O)c2ccccc2)C1 (stereo unspecified)	x	4	3	2	1	x	x
CC(C)(C)c1ccc(-c2c(C(=O)O)c(C(=O)O)c3n2CSC3)cc1	5	49*	13	15	3	41*	8.4*
CC(=O)c1ccc(NC(=O)CN2C(=O)/C(=C/C=C/c3ccccc3)SC2=S)cc1	-12	38*	-45	9	-18	22	15*
Cc1ccc(-n2c(SCc3cccc(F)c3)nc3sc4c(c3c2=O)CCCC4)cc1	x	6	6	-7	8	x	x
CSc1nc2ccc(S(=O)(=O)N3CCOCC3)cc2s1	0	-4	1	1	0	x	x
COc1ccc(C2/C(=C(/O)c3ccc(C)cc3)C(=O)C(=O)N2C)cc1 (stereo unspecified)	2	7	1	4	12	x	x
O=C1CCC[C@H]2C[C@H](NCc3ccc(Cl)c(Cl)c3)CC[C@]23CCCN13	x	x	7	-2	3	x	x
COc1cccc(/C=N/NC(=S)Nc2cccc(S(=O)(=O)N(C)C)c2)c1	-2	9	1	3	-1	x	x
C[C@H](O)[C@@H]1CN2CCc3c([nH]c4c(-c5ccc6c(c5)OCO6)cccc34)[C@@H]2C[C@@H]1N(C)C(=S)NCCc1ccccc1	x	8	-11	-4	0	x	x
